The source of these data is PMC3117328 (Chemistry & biology, 2009).

pEC50: −log10 of the molar value.

Data set [1] deals with EF-G GTPase (70S ribosomes) (Escherichia coli, UniProt P0A7J7). Put plainly: EF-G GTPase Pi release assay with MDCC-labeled PBP. The data set is classed as biochemical.
The target in data set [2] is IF2 (70S initiation complex formation) (Escherichia coli, UniProt P0A7J7). In words: IF2^Cy3 fluorescence change assay. The data set is classed as biochemical. The note with it: ThS, NoS at 1.5 µM (Figure 2A); precursors in dose response screen.
Sequence of IF2 (70S initiation complex formation) (P0A7J7 2-142, one chain of several): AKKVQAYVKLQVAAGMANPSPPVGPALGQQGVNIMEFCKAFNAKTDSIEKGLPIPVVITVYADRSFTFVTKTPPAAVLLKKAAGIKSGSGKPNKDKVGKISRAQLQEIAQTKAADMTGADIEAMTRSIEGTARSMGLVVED
Data set [3] deals with Escherichia coli in vitro coupled transcription-translation (GFP synthesis). Put plainly: In vitro coupled transcription-translation. The data set is classed as biochemical. The note with it: 5 µM ThS, 5 µM NoS, 25 µM GE2270T (Figure 4). Put shortly: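 E. coli lysate-based coupled transcription-translation system expressing GFP, ribosomes ~2 µM, run with or without test compound. After reaction, samples are moved to microtiter plates. GFP fluorescence is imaged on a laser scanner with blue-laser excitation and quantified from the images, with inhibition taken against the no-antibiotic reaction.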

For data set [4] the following is noted: background statement, no reference given; cited from earlier work.
Data set [5] concerns the target EF-G GTPase (E. coli 70S ribosomes) (Escherichia coli, UniProt P0A7J7). The data set is classed as biochemical. The settings on record: compound 1 µM; 30 nM 70S ribosomes, 20 µM GTP, 60 nM protein.

Sequence of EF-G GTPase (70S ribosomes) (P0A7J7 2-142): as the sequence (P0A7J7 2-142, one chain of several) above
Sequence of EF-G GTPase (E. coli 70S ribosomes) (P0A7J7 2-142): as the sequence (P0A7J7 2-142, one chain of several) above

As usually defined, the pEC50 is −log10 of the EC50, conventionally taken in molar units. Read a low pEC50 as a high EC50. Compound `C/C=C(\NC(=O)c1csc(-c2csc(-c3ccc4c(n3)-c3csc(n3)[C@H]([C@@H](C)O)NC(=O)c3csc(n3)[C@H](C(C)C)NC(=O)c3csc(n3)/C(=C/C)NC(=O)[C@H]([C@@H](C)O)NC(=O)c3csc-4n3)n2)n1)C(=O)NC[C@@H](C)O` [MiC, micrococcin] had a pEC50 in data set [1] of 6.96.
Take `C=C(NC(=O)c1csc(-c2nc3c(cc2O)-c2nc(cs2)C(=O)N[C@@H]([C@@H](C)O)C(=O)N/C(=C\C)c2nc(cs2)C(=O)N[C@H]2C[C@H](O)C(=O)OCc4cccc5[nH]c(c(C)c45)C(=O)SC[C@H](NC(=O)c4csc2n4)c2nc-3cs2)n1)C(N)=O` [NoS, nosiheptide]: the “inhibition of the IF2^Cy3 fluorescence increase on 70SIC formation (in words)” value in data set [2] is listed as “inhibited”. Also, the “inhibition of GFP synthesis in the in vitro TT assay” value (“inhibition of GFP synthesis” for short) in data set [3] was “potent inhibitors”. The compound also had a pEC50 in data set [1] of 7.40.
For the compound `C=C(NC(=O)C(=C)NC(=O)c1csc(C2=N[C@@H]3c4csc(n4)[C@H]4NC(=O)c5csc(n5)[C@H]([C@](C)(O)[C@@H](C)O)NC(=O)[C@H]5CSC(=N5)/C(=C/C)NC(=O)[C@H]([C@@H](C)O)NC(=O)c5csc(n5)[C@]3(CC2)NC(=O)[C@H](C)NC(=O)C(=C)NC(=O)[C@H](C)NC(=O)[C@H]([C@@H](C)CC)N[C@@H]2C=Cc3c([C@H](C)O)cc(nc3[C@H]2O)C(=O)O[C@@H]4C)n1)C(N)=O` [ThS, thiostrepton], the “inhibition of the IF2^Cy3 fluorescence increase on 70SIC formation (in words)” value in data set [2] is on record as “inhibited”. Besides, in data set [4], the bioavailability result is given as “poor”. Moreover, the “inhibition of GFP synthesis” value in data set [3] is “potent inhibitors”. The “inhibition of EF-G GTPase activity (Malachite Green)” value in data set [5] was “almost completely abolished”.
Consider GE2270T, for which the “inhibition of GFP synthesis” value in data set [3] was “potent inhibitors”.
